# The source made the active and inactive calls.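 The calls were made as follows: active = mean EC50 below 10 µM; inactive = the rest.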
# Target: Apelin receptor (Homo sapiens) (UniProt P35414)
# Assay: apelin receptor activation by small molecules – cell-based, CHO-K1 AGTRL-1, PathHunter luminescence, set 5, SAR follow-up (AID 504524)
# Conditions: CHO-K1 AGTRL-1 PathHunter beta-arrestin
# In short: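 Assay system: CHO-K1 cells, APJ and β-arrestin complementation reporter; incubation: overnight seeding, 90 min exposure at 25 °C, 60 min detection; dosing: compounds tested as a dose-response series; signal: β-Gal complementation luminescence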
# Apelin receptor (Homo sapiens), sequence (P35414 whole entry, looked up): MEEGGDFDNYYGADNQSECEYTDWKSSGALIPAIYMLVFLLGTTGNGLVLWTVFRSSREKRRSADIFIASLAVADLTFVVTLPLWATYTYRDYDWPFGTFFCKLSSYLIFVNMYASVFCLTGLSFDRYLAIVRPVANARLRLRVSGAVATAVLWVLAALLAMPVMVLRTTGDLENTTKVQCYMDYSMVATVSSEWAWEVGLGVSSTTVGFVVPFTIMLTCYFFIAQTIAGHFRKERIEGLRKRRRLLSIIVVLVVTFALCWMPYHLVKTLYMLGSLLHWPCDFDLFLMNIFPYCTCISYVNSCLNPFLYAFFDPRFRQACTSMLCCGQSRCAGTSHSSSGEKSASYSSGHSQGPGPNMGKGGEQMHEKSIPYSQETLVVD
row,Compound,EC50
1,CC1=CC(=O)C(C(C)C)=C/C1=N\OS(=O)(=O)c1cn(C)cn1,inactive
2,CC1=CC(=O)C(C(C)C)=C/C1=N/OS(=O)(=O)c1cccc(C)c1,5.68 µM
3,CC1=CC(=O)C(C(C)(C)C)=C/C1=N\OS(=O)(=O)c1cccc(Cl)c1,7.8 µM
4,CC1=CC(=O)C(C(C)(C)C)=C/C1=N\OS(=O)(=O)c1cn(C)cn1,10 µM
5,N#Cc1ccc(S(=O)(=O)ON=C2C=CC(=O)C(c3ccccc3)=C2)cc1,> 79 µM (inactive)
6,CC1=CC(=O)C(C(C)C)=C/C1=N\OS(=O)(=O)c1cccc(Cl)c1,3.17 µM
7,CC1=CC(=O)C(C(C)C)=C/C1=N/OS(=O)(=O)c1cccc(C#N)c1,1.96 µM
8,Cc1cc(N=O)c(C(C)C)cc1O,> 79 µM (inactive)
9,CC1=CC(=O)C(C(C)C)=C/C1=N/OS(=O)(=O)c1cccc(Br)c1,3.16 µM
10,COc1cccc(S(=O)(=O)O/N=C2\C=C(C(C)C)C(=O)C=C2C)c1,5.23 µM
11,COc1cccc(S(=O)(=O)O/N=C2\C=C(C(C)(C)C)C(=O)C=C2C)c1,7.96 µM
12,CC1=CC(=O)C(C(C)(C)C)=C/C1=N/OS(=O)(=O)c1cccc(Br)c1,inactive
13,CC1=CC(=O)C(C(C)(C)C)=C/C1=N/OS(=O)(=O)c1cccc(C#N)c1,3.21 µM
14,CC1=CC(=O)C(C(C)(C)C)=C/C1=N\OS(=O)(=O)C1CCCCC1,inactive
15,Cc1cc(O)c(C(C)(C)C)cc1N=O,> 79 µM (inactive)
16,CC1=CC(=O)C(C(C)(C)C)=C/C1=N/OS(=O)(=O)c1cccc(C)c1,9.59 µM
17,CC(C)C1=CC(=NOS(=O)(=O)c2ccccc2)C=CC1=O,4.96 µM
18,CC1=CC(=O)C(C(C)C)=C/C1=N\OS(=O)(=O)c1ccccc1Cl,1.94 µM
19,O=C1C=CC(=NOS(=O)(=O)c2ccccc2)C=C1c1ccccc1,> 79 µM (inactive)
20,CC1=CC(=O)C(C(C)(C)C)=C/C1=N\OS(=O)(=O)c1ccccc1Cl,8.69 µM

# Results, then the molecule that gave them:
row,EC50,Compound
1,5.53 µM,COc1cccc(S(=O)(=O)O/N=C2\C=C(C3CCCCC3)C(=O)C=C2C)c1
2,5.13 µM,CC1=CC(=O)C(C2CCCCC2)=C/C1=N/OS(=O)(=O)c1cccc(C#N)c1
3,inactive,CC1=CC(=O)C(C(C)C)=C/C1=N\OS(=O)(=O)C1CCCCC1
4,5.49 µM,CC1=CC(=O)C(C2CCCCC2)=C/C1=N/OS(=O)(=O)c1cccc(C)c1
5,2.61 µM,CC1=CC(=O)C(C2CCCCC2)=C/C1=N\OS(=O)(=O)c1cccc(Cl)c1
6,3.59 µM,CC1=CC(=O)C(C2CCCCC2)=C/C1=N\OS(=O)(=O)c1c(Cl)cccc1Cl
7,6.03 µM,CC1=CC(=O)C(C2CCCCC2)=C/C1=N/OS(=O)(=O)c1cccc(Br)c1
8,6.36 µM,CC1=CC(=O)C(C2CCCCC2)=C/C1=N\OS(=O)(=O)c1cn(C)cn1
9,6.5 µM,CC1=CC(=O)C(C2CCCCC2)=C/C1=N\OS(=O)(=O)c1ccccc1Cl
10,7.9 µM,CC1=CC(=O)C(C(C)(C)C)=C/C1=N\OS(=O)(=O)c1c(Cl)cccc1Cl
11,3.53 µM,CC1=CC(=O)C(C(C)C)=C/C1=N\OS(=O)(=O)c1c(Cl)cccc1Cl

# Source: PubChem BioAssay AID504524 (Sanford-Burnham Center for Chemical Genomics, 2011)
